TLR9-MyD88 block – inhibitors of human TLR9-MyD88 binding; CHO BLA complementation TLR9-MyD88, CCF4 FRET ratio; 340,000 compounds, 0.21% hits; Q9NR96+Q99836; inhibition, % at 4.98 µM;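 active means inhibition above the mean over all tested compounds plus 3 SD, cut at about 21% in these data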;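 further: 0% = DMSO only wells and 100% = clavulanate BLA inhibitor control wells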
Target sequence (Q99836 whole entry, looked up): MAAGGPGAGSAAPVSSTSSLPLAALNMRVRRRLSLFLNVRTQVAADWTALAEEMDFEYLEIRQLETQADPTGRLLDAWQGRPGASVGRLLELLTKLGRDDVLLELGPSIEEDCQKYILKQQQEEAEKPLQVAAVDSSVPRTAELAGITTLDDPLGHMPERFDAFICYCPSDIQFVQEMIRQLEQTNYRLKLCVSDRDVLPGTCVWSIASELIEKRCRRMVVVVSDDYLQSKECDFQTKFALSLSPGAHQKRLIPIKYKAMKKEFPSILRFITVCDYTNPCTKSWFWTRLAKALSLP
Target sequence (Q9NR96 whole entry, looked up): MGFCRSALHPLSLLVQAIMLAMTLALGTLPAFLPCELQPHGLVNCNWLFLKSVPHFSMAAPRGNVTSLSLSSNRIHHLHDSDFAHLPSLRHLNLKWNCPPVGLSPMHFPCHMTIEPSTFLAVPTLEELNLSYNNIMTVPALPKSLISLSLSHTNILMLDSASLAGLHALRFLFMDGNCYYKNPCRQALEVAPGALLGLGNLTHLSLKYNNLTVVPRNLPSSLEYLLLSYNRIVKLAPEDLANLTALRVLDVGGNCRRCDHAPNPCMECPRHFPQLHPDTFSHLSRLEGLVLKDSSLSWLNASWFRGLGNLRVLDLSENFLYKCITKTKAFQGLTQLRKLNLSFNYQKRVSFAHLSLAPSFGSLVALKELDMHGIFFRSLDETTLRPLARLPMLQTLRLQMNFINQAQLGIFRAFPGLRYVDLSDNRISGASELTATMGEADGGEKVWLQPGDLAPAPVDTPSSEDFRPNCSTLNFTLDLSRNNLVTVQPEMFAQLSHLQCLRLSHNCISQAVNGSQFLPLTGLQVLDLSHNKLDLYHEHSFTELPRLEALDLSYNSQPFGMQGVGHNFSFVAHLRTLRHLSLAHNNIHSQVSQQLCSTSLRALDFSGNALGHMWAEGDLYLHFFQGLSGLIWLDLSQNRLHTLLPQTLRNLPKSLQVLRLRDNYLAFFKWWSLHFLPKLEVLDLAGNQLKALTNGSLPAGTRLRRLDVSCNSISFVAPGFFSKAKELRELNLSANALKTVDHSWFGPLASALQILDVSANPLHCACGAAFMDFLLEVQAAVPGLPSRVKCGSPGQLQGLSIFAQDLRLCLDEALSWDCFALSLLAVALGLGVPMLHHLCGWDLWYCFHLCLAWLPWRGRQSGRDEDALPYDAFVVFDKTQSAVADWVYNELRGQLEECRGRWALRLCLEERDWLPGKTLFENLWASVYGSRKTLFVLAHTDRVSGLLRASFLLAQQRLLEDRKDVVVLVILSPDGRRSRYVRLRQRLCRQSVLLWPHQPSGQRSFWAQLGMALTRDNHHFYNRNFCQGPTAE
CHOP inhibitor – blocks CHOP induction under ER stress; CHO-K1 CHOP-promoter luciferase, tunicamycin-induced, 15-18 h; inhibition, % at 10 µM; 220,000 compounds, 3.8% hits; AID 2732;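 active means compounds that reduced the stress-induced luciferase reporter signal by more than about 70% of percent inhibition, limit read from the data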;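 further: 0% = tunicamycin plus vehicle and 100% = wells without tunicamycin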
TLR4-MyD88 BLA – inhibitors of human TLR4-MyD88 binding. HeLa CL3-4 TLR4/MyD88 BLA complementation, FRET ratio. inhibition, % at 8.4 µM. 200,000 compounds, 0.18% hits. O00206+Q99836; in the data active means inhibition above about 25%;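 further: 0% = vehicle and 100% = reference inhibitor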
NOD2 RIPK2 PPI – NOD2-RIPK2 protein interaction inhibition | CHO BLA complementation NOD2-RIPK2, CCF4 ratio | inhibition, % at 4.98 µM | 360,000 compounds, 0.38% hits | AID 624267; in the data active means inhibition above about 21%;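 further: 0% = vehicle only and 100% = reference blocker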
UPR CHOP act – apoptotic UPR (CHOP) activation. CHO-CHOP luciferase reporter, luminescence; percent of tunicamycin response over DMSO baseline. activation, % at 10 µM. 330,000 compounds, 0.34% hits. AID 449763;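 active means at 10 µM dose, activation of 40% or more, normalized to positive control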;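 further: 100% = tunicamycin at 10 µg/mL and 0% = DMSO alone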
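Assay system: CHO cells with stable CHOP pathway luciferase reporter; Buffer or medium: F12 plus 10% serum; Times: 16-18 h cell attachment, then 6 h compound exposure, 37 °C; Signal: luciferase luminescence; Read-out basis: percent activation relative to tunicamycin control; Control set: tunicamycin high control, DMSO low control.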
UPR XBP1 act – activators of adaptive arm of unfolded protein response (XBP1); CHO-XBP1 luciferase reporter, IRE1-XBP1 UPR activation, luminescence; percent of tunicamycin response, DMSO as zero; activation, % at 20 µM; 330,000 compounds, 0.33% hits; AID 463104;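 active means versus positive control, 20 µM dose yields 30% or more activation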;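 further: 100% = tunicamycin at 10 µg/mL and 0% = DMSO only wells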
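Material: CHO-XBP1 cells stably carrying IRE1-XBP1-driven luciferase reporter / Amount: 1000 cells per well / Compound: 20 µM, 1% DMSO / Times: 6 h treatment, 37 °C / Detection: luciferase luminescence / Measure: % activation of reporter signal versus tunicamycin and DMSO controls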
TLR4 MyD88 cnf – TLR4-MyD88 interaction inhibition confirmed; 350 compounds, 50% hits; AID 941; inhibition, % at 8.4 µM; HeLa CL3-4 BLA complementation, CCF4 FRET ratio; shares compounds with TLR4-MyD88 BLA;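 active means mean inhibition across three repeat runs above about 25% carried over from the earlier screen, limit read from the data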;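 further: plate controls were DMSO only for no effect and clavulanic acid blocking BLA at full dose for full effect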
BLA inhibitor ct – beta-lactamase inhibition flagged in TLR4-MyD88 counter-screen. shares compounds with TLR4-MyD88 BLA. HeLa BLA reporter, CCF4 FRET ratio. inhibition, % at 8.4 µM. 350 compounds, 63% hits;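 active means mean inhibition over three repeats above about 26% taken from the earlier screen, limit read from the data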;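 further: HeLa cells stably expressing beta-lactamase reporter as counterscreen for TLR4-MyD88 inhibitors; 0% = DMSO and 100% = clavulanic acid full inhibition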
CHOP inh conf – confirmation of CHOP induction inhibitors. shares compounds with CHOP inhibitor. CHO-CHOP promoter luciferase reporter, tunicamycin-induced, luminescence. inhibition, % at 10 µM. 2,100 compounds, 45% hits. AID 504437;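 active means mean of three repeat readings of reporter signal inhibition above a set limit, cut at about 70% in these data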;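 further: 0% = tunicamycin plus vehicle and 100% = wells lacking tunicamycin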
TLR9-MyD88 conf – confirmation of human TLR9-MyD88 binding inhibitors | 680 compounds, 51% hits | CHO TLR9/MyD88 BLA complementation, CCF4 FRET ratio | shares compounds with TLR9-MyD88 block | inhibition, % at 4.98 µM;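 active means mean inhibition across three repeats above about 21% taken from the earlier screen, limit read from the data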;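 further: blue over green emission ratio reports constitutive TLR9 MyD88 association via BLA complementation; 0% = DMSO vehicle wells and 100% = clavulanate BLA inhibitor wells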
BLA counter-1 – counter-screen for TLR9-MyD88 inhibitors: non-selective beta-lactamase inhibitors; shares compounds with TLR9-MyD88 block; CHO-BLA cells, CCF4 FRET ratio, BLA reporter; inhibition, % at 4.98 µM; 680 compounds, 7% hits;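 active means mean inhibition above a 50% cutoff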;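 further: counterscreen of TLR9-MyD88 hits on CMV-driven BLA in CHO-K1 cells; 0% = DMSO alone and 100% = clavulanate blocking BLA; higher means less blue over green ratio so more BLA blockade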
TLR9 CHO cytotox – CHO cell toxicity counter-screen for TLR9-MyD88 inhibitors; shares compounds with TLR9-MyD88 block; TLR9-MyD88 CHO cells cytotoxicity, luminescence; inhibition, % at 4.98 µM; 680 compounds, 39% hits; AID 588336; in the data active means inhibition above about 11%
NOD2-RIPK2 conf – NOD2-RIPK2 interaction inhibition confirmed; shares compounds with NOD2 RIPK2 PPI; CHO cells, NOD2-RIPK2 BLA complementation, CCF4 FRET; inhibition, % at 4.98 µM; 1,200 compounds, 70% hits; AID 624370;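 active means mean inhibition across replicates above a set limit taken from the earlier primary screen, cut at about 21% in these data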;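 further: 0% = DMSO-only wells and the high end = clavulanate BLA-blocked wells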
BLA counter-2 – NOD2-RIPK2 counterscreen BLA reporter activity; CHO BLA reporter, CCF4 FRET ratio; 1,200 compounds, 57% hits; inhibition, % at 4.98 µM; shares compounds with NOD2 RIPK2 PPI; AID 624371;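 active means mean inhibition above the low-control mean inhibition plus three low-control SD, cut at about 11% in these data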;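 further: 0% = DMSO only wells and 100% = clavulanate high control wells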
Numbers without * were called inactive; / = not tested or not shown. This is one part of a sample in which hits are shown more often than they occur.

SMILES	TLR9-MyD88 block	CHOP inhibitor	TLR4-MyD88 BLA	NOD2 RIPK2 PPI	UPR CHOP act	UPR XBP1 act	TLR4 MyD88 cnf	BLA inhibitor ct	TLR9-MyD88 conf	BLA counter-1	TLR9 CHO cytotox	NOD2-RIPK2 conf	BLA counter-2	others
O=C(O)C(Cc1ccccc1)N1C(=O)c2cccc3cccc(c23)C1=O (centres undefined)	-4.1	15.8	4.2	-10.5	1.1	1.4	/	/	/	/	/	/	/
CC(=O)c1sc(NC(=O)c2ccccc2F)nc1-c1ccccc1	-9.1	-16.1	-1.9	0.3	4.9	4.8	/	/	/	/	/	/	/
O=C1c2cccc3c([N+](=O)[O-])ccc(c23)C(=O)N1c1ccc(Cl)cn1	73.0*	108.9*	85.6*	85.1*	16.1	-5.5	87.3*	110.6*	68.0*	86.1*	93.9*	/	/	CHOP inh conf=50.6
COc1ccc(CNC(=O)CN(C(=O)CCC(=O)Nc2ccccn2)c2ccc3c(c2)OCO3)cc1	6.3	/	/	1.2	0.3	2.1	/	/	/	/	/	/	/
O=C(CCc1cnccn1)NC1CCCc2c1cnn2-c1ccc(F)cc1F (centres undefined)	-3.8	4.1	-4.2	-9.4	-0.4	1.0	/	/	/	/	/	/	/
COc1ccc(OC)c2c1cc(C(=O)N[C@@H](Cc1ccccc1)C(=O)O)n2C	2.4	/	/	2.1	2.3	0.2	/	/	/	/	/	/	/
N#Cc1ccc(/C=C\c2nccc3c2[nH]c2ccccc23)cc1	20.9*	77.9*	32.9*	26.2*	-1.0	-1.8	17.8	53.7*	17.9	35.7	13.0*	37.0*	56.0*
CCC1CCCCN1S(=O)(=O)c1ccc(NC(=O)c2ccncc2)cc1 (centres undefined)	-2.4	/	/	5.1	3.2	-2.0	/	/	/	/	/	/	/
NC(=O)NC(=O)COC(=O)c1cccc(NS(=O)(=O)/C=C/c2ccccc2)c1	7.9	13.6	-0.1	-6.0	-0.9	-1.1	/	/	/	/	/	/	/
CC(=O)c1sc2nc(-c3ccc(C)cc3)c3c(c2c1N)CCCC3	51.1*	37.2	25.6*	35.6*	2.4	-0.9	31.7*	61.0*	41.3*	46.4	9.3	56.5*	67.8*
O=c1[nH][nH]c2c1C(C1CCCCC1)OC(C1CCCCC1)C2 (centres undefined)	/	/	/	-0.8	/	/	/	/	/	/	/	/	/
CN(CCc1ccccc1)C(=O)c1cccc(NC(=O)Cc2cccc(NC(=O)C3CCCN(C(=O)c4ccccc4)C3)c2)c1 (centres undefined)	-11.8	/	/	1.4	/	/	/	/	/	/	/	/	/
Cc1nn(C)c(C)c1N1C(=O)c2cccc3c(Br)ccc(c23)C1=O	48.3*	-19.5	65.7*	56.0*	-1.8	-2.0	52.4*	92.1*	28.6*	32.7	5.8	51.3*	42.3*
CCN(CC)c1ccc(/C=C/C(=O)c2ccc(Br)cc2)cc1	34.5*	18.1	54.6*	58.8*	/	/	52.5*	73.5*	39.2*	46.6	-5.5	77.6*	79.0*
CCCCn1nnnc1C1(C)CCC(=O)N1CCOC (centres undefined)	/	/	/	-10.6	/	/	/	/	/	/	/	/	/
N#C/C(=C\c1cn(Cc2ccc(F)cc2)c2ccccc12)C(=O)NCc1ccco1	78.5*	77.2*	62.6*	30.7*	-1.5	0.4	72.9*	100.4*	/	/	/	82.0*	85.2*
COc1cccc(/C=C2\C(=O)N(c3cccc(C)c3)C(=O)c3ccccc32)c1	24.3*	-20.6	28.7*	-12.4	0.9	0.1	41.0*	37.7*	46.1*	47.0	3.9	/	/
N#Cc1sc2nc(-c3ccccc3)cc(-c3ccco3)c2c1N	21.6*	6.6	39.8*	13.0	1.6	8.2	26.0*	53.2*	28.3*	25.4	-1.0	/	/
CC(=O)c1ccc(NC(=O)c2sc3nc(C)c(C)c(C)c3c2N)cc1	-5.4	/	/	-3.7	1.3	-5.2	/	/	/	/	/	/	/
O=C(CN1C(=O)c2ccccc2S1(=O)=O)NCCSC1CCCCC1	-10.1	17.7	2.4	-6.4	-2.6	-3.0	/	/	/	/	/	/	/
CC(=O)NC(c1ccccc1)c1nc(/C=C/c2ccccc2)cs1 (centres undefined)	/	/	/	-13.5	/	/	/	/	/	/	/	/	/
CCCNC(=O)COC(=O)c1ccccc1C(=O)c1ccc(Cl)c([N+](=O)[O-])c1	16.8	102.3*	26.0*	38.3*	24.8	-3.7	24.4	6.7	/	/	/	62.0*	11.2*	CHOP inh conf=-18.8
Cc1ccc(N=Nc2c(N)n[nH]c2N)cc1	4.8	/	/	-7.3	5.4	0.1	/	/	/	/	/	/	/
Cc1nn(C)c(C)c1N1C(=O)c2cccc3c(N)ccc(c23)C1=O	29.0*	0.6	29.4*	34.0*	/	/	20.1	44.1*	15.2	19.2	2.8	43.9*	44.0*
Cc1ccc(S(=O)(=O)c2cc3ccccc3oc2=O)cc1	-3.8	11.5	5.8	3.4	-1.2	-1.6	/	/	/	/	/	/	/
COc1ccc(NC(=O)N(C)C[C@@H]2OCc3cn(nn3)CCCC(=O)N([C@@H](C)CO)C[C@H]2C)cc1	-5.6	/	/	-10.1	/	/	/	/	/	/	/	/	/
O=C1c2cccc3c([N+](=O)[O-])ccc(c23)C(=O)N1c1ccccn1	81.4*	100.7*	91.5*	89.8*	-5.9	-7.5	90.7*	114.5*	64.9*	85.3*	99.0*	92.7*	86.7*	CHOP inh conf=83.9*
Cc1ccc2nc(/C(C#N)=C\c3ccc([N+](=O)[O-])o3)[nH]c2c1	23.9*	-15.2	83.5*	26.7*	-8.4	-8.7	83.1*	95.8*	56.6*	69.7*	75.3*	85.5*	69.8*
Nc1ccc(/C=C/C(=O)c2cccs2)cc1	22.6*	-17.0	25.2*	30.0*	3.6	1.0	16.9	36.6*	8.5	10.9	-2.6	40.1*	34.3*
O=C1c2cccc3c(O)ccc(c23)C(=O)N1Cc1ccccc1	26.1*	8.0	32.4*	41.6*	-0.9	-4.7	11.3	33.9*	/	/	/	46.4*	56.0*

Screening results from PubChem.
